Published values collected from several papers.
Observed: microbial growth

CCOCCn1cnc2nc(NCc3ccc(Cl)c(Cl)c3)[nH]c(=O)c21 — MIC (Bacteroides fragilis; agar dilution; 48 h): > 32 µg/mL
O=C(c1cc(O)c(O)c(O)c1)c1cc2ccccc2o1 — MIC (Lodderomyces parapsilosis; broth dilution): 16 µg/mL
C=CCn1c(-c2ccc(OC)c(OC)c2)nc2ccccc21 — MIC (Aspergillus niger; ATCC16404): 512 µg/mL
Cc1cc(C)n(C(=O)c2ccc(-n3c(C)ccc3C)cc2)n1 — MIC (Aspergillus niger; broth dilution; ATCC6275): > 500 µg/mL
O=C1/C(=C/c2cc(O)c(O)c(O)c2)Oc2cccc(O)c21 — MIC (Lodderomyces parapsilosis; broth dilution): 16 µg/mL
O=[N+]([O-])c1ccc(-c2nc3ccccc3n2Cc2ccccc2)cc1 — MIC (Aspergillus niger; ATCC16404): 64 µg/mL
CCCCCCCCCCCN1CCNCC1 — MIC (Lodderomyces parapsilosis; broth dilution; ATCC22019; 48 h): 7.8 µg/mL
CC1=NN(CNc2ccc(Cl)cc2)C(=O)C1=NNn1c(-c2ccccc2)nc2ccccc2c1=O — MIC (Aspergillus niger; broth dilution): 51.5 µM
CCCCCCCCCCCCCCN1CCOCC1 — MIC (Lodderomyces parapsilosis; broth dilution; ATCC22019; 48 h): > 31.3 µg/mL
Cc1ccc2nc(-c3ccc([N+](=O)[O-])cc3)n(Cc3ccccc3Cl)c2c1 — MIC (Aspergillus niger; ATCC16404): 128 µg/mL
CCc1cc(Nc2cc(=O)n(CCCCO)c(=O)[nH]2)ccc1C — MIC (Bacteroides fragilis; agar dilution; 48 h): > 32 µg/mL
c1ccc2c(-c3nc4ccccc4[nH]3)c3ccccc3cc2c1 — MIC (Aspergillus niger; ATCC16404): 256 µg/mL
O=C1NN=C(N=Cc2ccc(O)c(O)c2)C1=NNn1c(-c2ccccc2)nc2ccccc2c1=O — MIC (Aspergillus niger; broth dilution): 107 µM
CCOc1ccc(-c2nc3ccccc3n2Cc2ccccc2)cc1 — MIC (Aspergillus niger; ATCC16404): 256 µg/mL
CCCCCCCCCN1CCNCC1 — MIC (Lodderomyces parapsilosis; broth dilution; ATCC22019; 48 h): > 31.3 µg/mL
Cc1ccc(C)n1-c1ccc(-c2nnc(-c3c(Cl)cccc3Cl)[nH]2)cc1 — MIC (Aspergillus niger; broth dilution; ATCC6275): 2 µg/mL
CCCCCCCCN1CCN(CC(O)(Cn2cncn2)c2ccc(F)cc2F)CC1 (stereo not shown) — MIC (Lodderomyces parapsilosis; broth dilution; ATCC22019; 48 h): 0.03 µg/mL
Cc1ccc2nc(-c3ccc([N+](=O)[O-])cc3)[nH]c2c1 — MIC (Aspergillus niger; ATCC16404): 512 µg/mL
CN1CCNCC1 — MIC (Lodderomyces parapsilosis; broth dilution; ATCC22019; 48 h): > 31.3 µg/mL
O=c1[nH]c(NCc2ccc(Cl)c(Cl)c2)nc2ncn(CCN3CCOCC3)c12 — MIC (Bacteroides fragilis; agar dilution; 48 h): > 32 µg/mL
CCCCCCCCCCN1CCN(CC(O)(Cn2cncn2)c2ccc(F)cc2F)CC1 (stereo not shown) — MIC (Lodderomyces parapsilosis; broth dilution; ATCC22019; 48 h): 0.015 µg/mL
O=[N+]([O-])c1cccc(-c2nc3ccccc3[nH]2)c1 — MIC (Aspergillus niger; ATCC16404): 512 µg/mL
CC1=NN(CNc2ccc(O)cc2)C(=O)C1=NNn1c(-c2ccccc2)nc2ccccc2c1=O — MIC (Aspergillus niger; broth dilution): 107 µM
CCCCCCCCCCCCN1CCNCC1 — MIC (Lodderomyces parapsilosis; broth dilution; ATCC22019; 48 h): 1.95 µg/mL
Cc1ccc(C)n1-c1ccc(C(=O)NNC=O)cc1 — MIC (Aspergillus niger; broth dilution; ATCC6275): 250 µg/mL
CCCCCCCCCCCCCCN1CCNCC1 — MIC (Lodderomyces parapsilosis; ATCC22019): 0.975 µg/mL
Cc1ccc2nc(-c3ccc(Cl)cc3)[nH]c2c1 — MIC (Aspergillus niger; ATCC16404): 256 µg/mL
Cc1ccc(C)n1-c1ccc(-c2nnc(-c3cccc([N+](=O)[O-])c3)[nH]2)cc1 — MIC (Aspergillus niger; broth dilution; ATCC6275): 31.2 µg/mL
